{"data": "Experimental data pooled from the literature", "organism": "Trypanosoma brucei", "read-out": "parasite growth", "note": "Each line is one published result; the experiments were not run side by side."}
{"Compound": "Cc1ccc(Cn2cc(C(=O)N/N=C/c3ccc([N+](=O)[O-])s3)c(=O)c3cc(Br)ccc32)cc1", "technique": "resazurin", "time": "72 h", "EC50": "140 nM"}
{"Compound": "O=c1c(O[C@@H]2O[C@H](CO)[C@@H](O)[C@H](O)[C@H]2O)c(-c2ccc(O)c(O)c2)oc2cc(O)cc(O)c12", "technique": "resazurin", "time": "48 h", "EC50": "> 20000 nM"}
{"Compound": "COc1ccc2c(c1)c(=O)c(C(=O)NN)cn2Cc1ccc(C)cc1", "technique": "resazurin", "time": "72 h", "EC50": "> 4000 nM"}
{"Compound": "Cc1cc(C)c(C#N)c(SCC(=O)c2ccccc2O)n1", "technique": "resazurin", "EC50": "> 64000 nM"}
{"Compound": "N=C(N)c1ccc(OCCCCCOc2ccc(C(=N)N)cc2)cc1", "technique": "SYBR Green", "strain": "GAMBIENSE", "EC50": "9 nM"}
{"Compound": "Cc1ccc(C(=O)Nc2ccc(S(=O)(=O)O)c3cc(S(=O)(=O)O)cc(S(=O)(=O)O)c23)cc1NC(=O)c1cccc(NC(=O)Nc2cccc(C(=O)Nc3cc(C(=O)Nc4ccc(S(=O)(=O)O)c5cc(S(=O)(=O)O)cc(S(=O)(=O)O)c45)ccc3C)c2)c1", "strain": "RHODESIENSE", "EC50": "50 nM"}
{"Compound": "Cc1cc(C)c(C#N)c(NCC(O)c2ccc(F)cc2)n1 (stereo not shown)", "technique": "resazurin", "strain": "RHODESIENSE", "EC50": "7860 nM"}
{"Compound": "CCCCCC(=O)NC(Cc1ccc(N)cc1)C(=O)NC(Cc1ccc(N)cc1)C(=O)NC(CC(C)C)C(=O)C1(C)CO1 (stereo not shown)", "technique": "SYBR Green", "time": "72 h", "EC50": "< 500 nM"}
{"Compound": "COc1ccc(C(=O)CSc2nc(C)cc(C)c2C#N)cc1", "technique": "resazurin", "EC50": "> 64000 nM"}
{"Compound": "CC(=O)O[C@H]1C(=O)[C@@]2(C)[C@H]([C@H](OC(=O)c3ccccc3)[C@]3(O)C[C@H](OC(=O)[C@H](O)[C@@H](NC(=O)c4ccccc4)c4ccccc4)C(C)=C1C3(C)C)[C@]1(OC(C)=O)CO[C@@H]1C[C@@H]2O", "EC50": "7.6 nM"}
